We go through 11 compounds from ChEMBL document CHEMBL1148779, “Synthesis and biological evaluation of imidazoquinoxalinones, imidazole analogues of pyrroloiminoquinone marine natural products” (J Med Chem, 2007).

One data set is filed under the species Homo sapiens. The data set can be described thus: Inhibition of human recombinant topoisomerase 2. The gist of the method: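 Relaxation assay with recombinant human topoisomerase II (p170), 4 units, and 0.25 µg supercoiled pRYG DNA. Buffer: 50 mM Tris pH 8.0, 120 mM KCl, 10 mM MgCl2, 0.5 mM DTT, 0.5 mM ATP. Drug was added in varying amounts for 45 min at 37 °C. Reactions were stopped with SDS and proteinase K, then extracted with chloroform/isoamyl alcohol. Products were run on a 1% agarose gel and stained with ethidium bromide. Etoposide was the positive control.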

In another data set the test system is MDA-N. The data set can be described thus: Growth inhibition of human MDA-N cells. The class given is functional.
Data set [1] is described as follows: (§1) Growth inhibition of NCI60 cells. The class given is functional. The following applies: Homo sapiens; for TGI: read-out: Log TGI (converted).
The next data set has as its system NCI60. The data set is described as §1. The following applies: Homo sapiens. The class given is functional.
A further data set deals with MDA-MB-231. The data set can be described thus: Growth inhibition of human MDA-MB-231 cells. The class given is functional.
A further data set relates to BT-549. Put plainly: Growth inhibition of human BT549 cells. The class given is functional.
Another data set deals with MDA-MB-435. The data set can be described thus: Growth inhibition of human MDA-MB-435 cells. It is filed as functional.
The nature of data set [2]: Toxicity in mouse at 400 mg/kg, ip. The class given is organism-based. Set-up: dose 400 mg/kg, route intraperitoneal. As to conditions: in vivo. The gist of the method:
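Acute toxicity in mice: the drug was formulated so that 400 mg/kg IP was given in 1 mL. Single IP doses of 400, 200 and 100 mg/kg were given (1, 0.5, 0.25 mL/mouse), using the body weight and strain planned for the hollow fiber assay. Mice were followed for 14 days for morbidity (body weight loss) and mortality. If mice died, the dose was halved serially in single mice until a tolerated dose was reached.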

For a further data set, the system named is A-431. Put plainly: Inhibition of human A431 cells. The class given is functional, cell-based. The gist of the method: (§2)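 MTT assay. HCT-116 cells were grown in McCoy's 5a with 10% FBS and 2 mM L-glutamine. A-431 cells were grown in DMEM with 10% FBS and 4 mM L-glutamine. Cells were plated at 10 000/well and dosed after 24 h. HCT-116 was tested at 0.3–100 µM and A-431 at 0.1–100 µM, for 48 h at 37 °C. MTT (final 0.3 mg/mL) was added for 3 h and formazan dissolved in DMSO. A570 was read and % cytotoxicity taken versus untreated control. Makaluvamine C at 10 µM was the positive control.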

For another data set, the system named is HCT-116. Put plainly: Inhibition of human HCT116 cells. It is filed as functional, cell-based. The gist of the method:
as §2

Each structure is given as a SMILES string. Activity calls are given as the source filed them. The calls are words filed in the database; no cut-off is given here. Some results are limits rather than exact numbers.

For the compound `COc1cc([C@@H]2c3cc4c(cc3[C@@H](O[C@@H]3O[C@@H]5CO[C@@H](C)O[C@H]5[C@H](O)[C@H]3O)[C@H]3COC(=O)[C@H]23)OCO4)cc(OC)c1O`, in the data set listed under Homo sapiens, the outcome was Active.
Take `CC(=O)NC1=C(C)C(=O)c2nc(C)n3c2C1=NCC3`: the concentration for 50% growth inhibition (GI50) (usually the concentration that inhibits growth by half) with MDA-N is 18.6 µM; in [1], 52.5 µM; with MDA-MB-231, 12.9 µM; in the data set on BT-549 it was under 0.01 µM; in the data set on MDA-MB-435 it was 19.1 µM. Also, in data set [1], the TGI (in general, the concentration giving total growth inhibition) is 81.3 µM. For the same compound, the result in the data set with NCI60 was inactive.
Consider `O=C1C(NCc2ccccc2)=CC2=NCCn3cnc1c32`, for which, in [1], the GI50 was 0.617 µM; the 50% lethal concentration (LC50) – broadly, the concentration lethal to half of the exposed cells or organisms – was 14.8 µM; the TGI was 2.82 µM. The compound further gave an MTD in data set [2] of 12.5 mg/kg.
With `CC(=O)NC1=C(C)C(=O)c2nc(COC(C)=O)n3c2C1=NCC3`, the outcome in the data set with NCI60 was inactive.
`COCc1nc2c3n1CCN=C3C=C(N)C2=O`: the IC50 with A-431 and in the data set on HCT-116 was 3 µM throughout.
`CC(=O)NC1=C(C)C(=O)c2ncn3c2C1=NCC3`: in [1], the 50% growth inhibitory concentration (GI50) is 46.8 µM. The outcome in the data set on NCI60 was inactive.
With `O=C1C(NCCO)=CC2=NCCn3cnc1c32`, in [1], it took 1.1 µM to inhibit growth by half (GI50), the LC50 is 20 µM and the concentration for total growth inhibition (TGI) was 4.27 µM.
The like results for `NC1=CC2=NCCn3cnc(c32)C1=O` were, in that order, 4.57 µM, 35.5 µM and 12.3 µM.
In the case of `O=C1C(NCCc2c[nH]c3ccccc23)=CC2=NCCn3cnc1c32`, the outcome in the data set filed under Homo sapiens was Active. Moreover, in data set [1], the GI50 was 0.234 µM, the LC50 is 6.76 µM and the TGI was 0.871 µM.
Regarding `O=C1C(NCCc2ccccc2)=CC2=NCCn3cnc1c32`, in data set [1], the GI50 was 0.166 µM, the LC50 was 5.5 µM and the TGI was 1.07 µM.
The like results for `O=C1C(NCCc2ccc(O)cc2)=CC2=NCCn3cnc1c32` were, in that order, 2.51 µM, 40.7 µM and 14.1 µM.
